Reference: ChEMBL document CHEMBL2203191, “Synthesis and biological evaluation of new fluorine substituted derivatives as angiotensin II receptor antagonists with anti-hypertension and anti-tumor effects” (Bioorg Med Chem, 2012)
The source made the active and inactive calls. The rule behind the calls is not given here.

How the values were obtained:
[1] = system: Rattus norvegicus; experiment: Cardiotoxicity in SHR rat assessed as effect on heart rate at 10 mg/kg, po; assay type: toxicity, organism-based; design: dose 10 mg/kg, route oral; conditions: in vivo
In short: (§1)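 Heart rate taken in SHR (250-300 g, 10 per group) given 5 or 10 mg/kg orally as a suspension in 0.5% sodium carboxymethyl cellulose, alongside a vehicle control. Monitored under sodium pentobarbital anesthesia (40 mg/kg ip) through a carotid arterial catheter and pressure transducer, continuously for over 10 h and again at 24 h.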

[2] = system: Rattus norvegicus; experiment: Antihypertensive activity in Sprague-Dawley rat renal hypertensive model assessed as decrease in mean arterial pressure at 10 mg/kg, po; assay type: functional, organism-based; design: dose 10 mg/kg; conditions: Artery
In short: (§2)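 SHR (250-300 g) or renal hypertensive rats (SD rats, 250-350 g, left renal artery fully ligated under sodium pentobarbital 40 mg/kg; SBP above 160 mmHg selected), 10 per group. Dosed orally at 5 or 10 mg/kg as a suspension in 0.5% sodium carboxymethyl cellulose; vehicle-only negative control. Rats under pentobarbital (40 mg/kg ip) with right carotid cannulated to a pressure transducer; MAP recorded continuously for over 10 h and again at 24 h.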

[3] = system: Rattus norvegicus; experiment: Antihypertensive activity in SHR rat assessed as decrease in mean arterial pressure at 10 mg/kg, po measured for 9 hrs after dosing; assay type: functional, organism-based; design: dose 10 mg/kg; conditions: Artery; in short: as §2
[4] = system: Rattus norvegicus; experiment: Antihypertensive activity in SHR rat assessed as decrease in mean arterial pressure at 10 mg/kg, po; assay type: functional, Artery; in short: as §2
[5] = (§3) Displacement of [125I]Angiotensin-2 from angiotensin AT1 receptor in Sprague-Dawley rat VSMC after 60 mins by gamma counting
In short: (§4)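 VSMCs from SD rat thoracic aorta, grown as explants in DMEM with 15% FBS; passages 3–7 used. Cells incubated with 0.1 nM [125I]Ang II and compound (1 × 10^-6 to 1 × 10^-12 M final) for 60 min at 37 °C. Nonspecific binding set with 1 µM Ang II. After PBS washes, cells lysed in 0.1 M NaOH and counted by gamma counter. IC50 obtained by regression of displacement curves; Ki = IC50/(1+[L]/Kd).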

[6] = organism: Rattus norvegicus; experiment: as §3; in short: as §4
[7] = system: Rattus norvegicus; experiment: Cardiotoxicity in SHR rat assessed as effect on heart rate at 5 mg/kg, po; assay type: toxicity, organism-based; design: dose 5 mg/kg, route oral; conditions: in vivo; in short: as §1
[8] = system: Rattus norvegicus; experiment: Antihypertensive activity in SHR rat assessed as mean arterial pressure at 5 to 10 mg/kg, po; assay type: functional, organism-based; conditions: Artery; in short: as §2
[9] = system: LNCaP; experiment: Antitumor activity against human LNCAP cells xenografted in athymic nude mouse assessed as relative tumor volume at 10 mg/kg/day dosed on day 8 measured at 4 weeks post implantation by caliper measurement (reference value: 28.34 +/-2.05); assay type: functional
[10] = system: LNCaP; experiment: Antitumor activity against human LNCAP cells xenografted in athymic nude mouse assessed as relative tumor volume at 5 mg/kg/day dosed on day 8 measured at 4 weeks post implantation by caliper measurement (reference value: 28.34 +/-2.05); assay type: functional
[11] = system: LNCaP; experiment: Cytotoxicity against human LNCAP cells assessed as cell viability at 10 uM after 24 to 96 hrs by MTT assay; assay type: cell-based
In short: (§5)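 LNCaP cells (1 × 10^5 per well) grown overnight at 37 °C, 5% CO2, then exposed to compound at 10 µM, with or without Ang II (1 × 10^-7 M). Control got medium with 0.05% v/v DMSO. MTT (5 mg/mL stock) added after 24, 48, 72 or 96 h and incubated 4 h at 37 °C; formazan dissolved in DMSO and read at 570 nm.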

[12] = system: LNCaP; experiment: Antiproliferative activity against human LNCAP cells assessed as reduction in Ang-2-induced increase in cell viability at 10 uM after 24 to 96 hrs by MTT assay; assay type: functional, cell-based; in short: as §5
[13] = system: Rattus norvegicus; experiment: Antihypertensive activity in Sprague-Dawley rat renal hypertensive model assessed as decrease in mean arterial pressure at 5 mg/kg, po; assay type: functional, organism-based; design: dose 5 mg/kg; conditions: Artery; in short: as §2
[14] = system: Rattus norvegicus; experiment: Antihypertensive activity in SHR rat assessed as decrease in mean arterial pressure at 10 mg/kg, po after 24 hrs; assay type: functional, organism-based; design: dose 10 mg/kg; conditions: Artery; in short: as §2
[15] = system: Rattus norvegicus; experiment: Antihypertensive activity in SHR rat assessed as decrease in mean arterial pressure at 5 to 10 mg/kg, po after 3 to 5 hrs; assay type: functional, organism-based; conditions: Artery; in short: as §2
[16] = system: Rattus norvegicus; experiment: Antihypertensive activity in SHR rat assessed as decrease in mean arterial pressure at 5 mg/kg, po; assay type: functional, Artery; in short: as §2
[17] = system: Rattus norvegicus; experiment: Antihypertensive activity in SHR rat assessed as decrease in mean arterial pressure at 5 to 10 mg/kg, po measured for 8 hrs after dosing; assay type: functional, organism-based; conditions: Artery; in short: as §2
[18] = system: Rattus norvegicus; experiment: Antihypertensive activity in SHR rat assessed as decrease in mean arterial pressure at 10 mg/kg, po after 3 hrs; assay type: functional, Artery; in short: as §2
[19] = system: Rattus norvegicus; experiment: Antihypertensive activity in SHR rat assessed as decrease in mean arterial pressure at 5 mg/kg, po after 3 hrs; assay type: functional, Artery; in short: as §2
[20] = system: Rattus norvegicus; experiment: Antihypertensive activity in SHR rat assessed as decrease in mean arterial pressure at 10 mg/kg, po measured for 7 hrs after dosing; assay type: functional, organism-based; design: dose 10 mg/kg; conditions: Artery; in short: as §2

Row | SMILES | IC50 [5] [nM] | Ki [5] [nM] | inhibition [6] | Activity [1] | Activity [2] | Activity [4] [mmHg] | Activity [7] | Activity [8] | further results
1 | CCCCC(=O)N(Cc1ccc(-c2ccccc2-c2nnn[nH]2)cc1)[C@H](C(=O)O)C(C)C [VALSARTAN] | 2.64 | 2.08 | Dose-dependent effect | Non-toxic | Active | 28 |  |  | Activity [3]: Active
2 | CCCCC1=NC2(CCCC2)C(=O)N1Cc1ccc(-c2ccccc2-c2nnn[nH]2)cc1 [IRBESARTAN] | 3.11 | 2.75 | Dose-dependent effect |  |  |  |  |  | 
3 | CCCCC1=NC2(CCCC2)C(=O)N1Cc1ccc(-c2ccc(F)cc2C(=O)O)cc1 | 9.98 | 6.75 | Dose-dependent effect | Non-toxic |  |  | Non-toxic | inactive | 
4 | CCCC(=O)N(Cc1ccc(-c2ccc(F)cc2C(=O)O)cc1)[C@H](C(=O)O)C(C)C | 0.584 | 0.42 | Dose-dependent effect | Non-toxic | Active | 42 | Non-toxic |  | Ratio [9]: 12.39; Ratio [10]: 17.44; Activity [11]: Non-toxic; Activity [12]: Active; Activity [13]: Active; Activity [14]: Active; Activity [15]: Active; Activity [16]: 27 mmHg
5 | CCCCc1nc(Cl)c(C(=O)O)n1Cc1ccc(-c2cc(F)ccc2C(=O)O)cc1 | 13.6 | 9.17 | Dose-dependent effect | Non-toxic | Active |  | Non-toxic |  | Activity [17]: Active; Activity [18]: 32 mmHg; Activity [19]: 23 mmHg
6 | CCCCc1nc(Cl)c(CO)n1Cc1ccc(-c2ccccc2-c2nn[nH]n2)cc1 [LOSARTAN] |  |  |  | Non-toxic |  |  |  |  | Activity [11]: Non-toxic
7 | CCCCc1nc(Cl)c(CO)n1Cc1ccc(-c2ccc(F)cc2C(=O)O)cc1 | 4.11 | 3.78 | Dose-dependent effect | Non-toxic | Active | 25 | Non-toxic |  | Activity [16]: 18 mmHg; Activity [17]: Active

The remaining compounds from weak to strong by IC50 [5], led by results:

Row | IC50 [5] [nM] | Ki [5] [nM] | inhibition [6] | SMILES | Activity [1] | Activity [2] | Activity [4] [mmHg] | Activity [7] | Activity [8] | further results
8 | 26.1 | 17.6 | Dose-dependent effect | CCCCc1nc(Cl)c(C(=O)O)n1Cc1ccc(-c2ccc(F)cc2C(=O)O)cc1 | Non-toxic |  |  | Non-toxic | inactive | 
9 | 13.5 | 9.11 | Dose-dependent effect | CCCCc1nc(Cl)c(C(=O)O)n1Cc1ccc(-c2cc(F)c(F)cc2C(=O)O)cc1 | Non-toxic |  |  | Non-toxic | inactive | 
10 | 1.64 | 1.41 | Dose-dependent effect | CCCCc1nc(Cl)c(CO)n1Cc1ccc(-c2ccccc2-c2nnn[nH]2)cc1 [LOSARTAN] |  | Active | 27 |  |  | Ratio [9]: 15.75; Ratio [10]: 21.44; Activity [12]: Active; Activity [20]: Active
